This is an account of results in ChEMBL document CHEMBL2021777 (J Med Chem, 2012).

The target in data set [1] is T1, Neuronal acetylcholine receptor; alpha3/beta4 (Rattus norvegicus, UniProt P04757+P12392). The experiment in a line: Displacement of [3H] epibatidine from rat alpha3beta4 nAChR by beta scintillation counting. The class given is protein-complex assay.
For data set [2], the target named is T2, Neuronal acetylcholine receptor; alpha4/beta2 (Homo sapiens, UniProt P17787+P43681). The experiment in a line: Agonist activity at human high sensitive and low sensitive alpha4beta2 nAChR expressed in SH-EP1 cells assessed as 86Rb+ ion efflux by flip-plate technique relative to sazetidine-A. It is filed as functional, cell-based. The essentials:
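SH-EP1-hα4β2 cells (stably transfected human α4 and β2, low passage 1−26) express mixed high- and low-sensitivity α4β2-nAChRs. Efficacy was measured by 86Rb+ flux on this mixed population. High-sensitivity efficacy was extrapolated by defining a reference agonist as 100% full agonist at the HS receptor.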

Data set [3] addresses T3, Neuronal acetylcholine receptors; alpha-3/beta-4, alpha-5, beta-2 (Homo sapiens) (UniProt P17787+P30926+P32297+P30532). The experiment in a line: Agonist activity at alpha3beta4alpha5beta2 in human SH-SY5Y cells at 10 uM by 86Rb+ flux assay. The class given is functional, cell-based. The essentials:
(§1)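 Human neuroblastoma SH-SY5Y cells endogenously express α3β4* nAChRs (α3, β4, probably α5, sometimes β2); their α7 receptors give no signal under these conditions. Cells were kept at low passage (1−26 from frozen stocks). Function was read as 86Rb+ efflux, with agonist and antagonist modes tested up to 10 μM.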

Data set [4] has as its target T4, Neuronal acetylcholine receptor; alpha4/beta2 (Rattus norvegicus, UniProt P09483+P12390). Description: Displacement of [3H] epibatidine from rat alpha4beta2* nAChR in rat forebrain by beta scintillation counting. A general note: In a radioligand displacement assay an active substance lowers the binding of a labelled ligand.
The target in data set [5] is T2, Neuronal acetylcholine receptor; alpha4/beta2. The experiment in a line: Partial agonist activity at human high sensitive alpha4beta2 nAChR expressed in SH-EP1 cells assessed as 86Rb+ ion efflux by flip-plate technique relative to sazetidine-A. It is filed as functional, cell-based. The essentials:
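86Rb+ ion flux in SH-EP1 cells stably transfected with separate human α4 and β2 subunit cDNAs, expressing a mixture of high- and low-sensitivity α4β2 nAChRs. Cells kept at low passage (1−26). Efficacy at the HS form extrapolated relative to a reference agonist defined as a 100% full agonist.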

Data set [6] deals with Neuronal acetylcholine receptor; alpha2/beta2 (Rattus norvegicus, UniProt P12389+P12390). Description: Displacement of [3H] epibatidine from rat alpha2beta2 nAChR by beta scintillation counting. The class given is protein-complex assay.
Sequence of Neuronal acetylcholine receptor; alpha2/beta2 (P12389 whole entry): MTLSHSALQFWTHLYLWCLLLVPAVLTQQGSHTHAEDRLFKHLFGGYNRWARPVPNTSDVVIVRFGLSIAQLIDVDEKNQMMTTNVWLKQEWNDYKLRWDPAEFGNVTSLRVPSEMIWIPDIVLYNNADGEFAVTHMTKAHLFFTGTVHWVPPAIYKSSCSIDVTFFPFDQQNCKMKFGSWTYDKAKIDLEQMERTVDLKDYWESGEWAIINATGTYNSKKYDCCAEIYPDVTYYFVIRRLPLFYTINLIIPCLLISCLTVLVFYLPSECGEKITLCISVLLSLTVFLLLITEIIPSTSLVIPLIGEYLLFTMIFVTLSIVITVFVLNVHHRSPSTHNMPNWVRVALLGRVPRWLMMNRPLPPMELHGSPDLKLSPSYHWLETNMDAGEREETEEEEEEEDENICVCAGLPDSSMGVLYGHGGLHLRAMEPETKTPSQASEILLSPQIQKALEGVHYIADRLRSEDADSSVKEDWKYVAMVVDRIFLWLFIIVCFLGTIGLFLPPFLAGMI
Sequence of Neuronal acetylcholine receptor; alpha2/beta2 (P12390 whole entry): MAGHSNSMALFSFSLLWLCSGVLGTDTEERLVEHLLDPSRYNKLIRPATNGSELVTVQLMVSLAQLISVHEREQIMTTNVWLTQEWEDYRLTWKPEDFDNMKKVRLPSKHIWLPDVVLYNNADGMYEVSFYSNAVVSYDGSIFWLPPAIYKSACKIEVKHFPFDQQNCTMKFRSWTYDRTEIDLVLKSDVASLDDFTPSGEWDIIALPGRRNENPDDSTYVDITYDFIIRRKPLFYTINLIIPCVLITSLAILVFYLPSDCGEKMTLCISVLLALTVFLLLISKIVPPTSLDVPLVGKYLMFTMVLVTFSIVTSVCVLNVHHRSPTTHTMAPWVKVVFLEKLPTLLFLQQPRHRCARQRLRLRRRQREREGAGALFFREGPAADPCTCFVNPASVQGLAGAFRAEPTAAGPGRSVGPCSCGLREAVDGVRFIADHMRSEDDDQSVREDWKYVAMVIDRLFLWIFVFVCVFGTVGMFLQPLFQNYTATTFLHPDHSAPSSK
In data set [7] the target is T2, Neuronal acetylcholine receptor; alpha4/beta2. The experiment in a line: Agonist activity at human alpha4beta2 nAChR expressed in SH-EP1 cells assessed as 86Rb+ ion efflux after 9.5 mins by flip-plate technique. It is filed as functional, cell-based. The essentials:
(§2)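 SH-EP1 human epithelial cells stably transfected with separate human α4 and β2 subunit cDNAs express a mixed population of high-sensitivity (2:3 α4:β2) and low-sensitivity (3:2) α4β2-nAChRs. Cells were kept at low passage (1−26 from frozen stocks). Function was read as 86Rb+ ion flux.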

In data set [8] the target is Neuronal acetylcholine receptor; alpha3/beta2 (Rattus norvegicus, UniProt P04757+P12390). The experiment in a line: Displacement of [3H] epibatidine from rat alpha3beta2 nAChR by beta scintillation counting. It is filed as protein-complex assay.
The target in data set [9] is T4, Neuronal acetylcholine receptor; alpha4/beta2. The experiment in a line: Displacement of [3H] epibatidine from rat alpha4beta2 nAChR by beta scintillation counting. The class given is protein-complex assay.
In data set [10] the target is T3, Neuronal acetylcholine receptors; alpha-3/beta-4, alpha-5, beta-2 (Homo sapiens). The experiment in a line: Antagonist activity at alpha3beta4alpha5beta2 in human SH-SY5Y cells at 10 uM by 86Rb+ flux assay. The class given is functional, cell-based. A digest of the protocol:
as §1

The target of data set [11] is Neuronal acetylcholine receptor; alpha2/beta4 (Rattus norvegicus, UniProt P12389+P12392). The experiment in a line: Displacement of [3H] epibatidine from rat alpha2beta4 nAChR by beta scintillation counting. It is filed as protein-complex assay.
Sequence of Neuronal acetylcholine receptor; alpha2/beta4 (P12389 whole entry): as the sequence (P12389 whole entry) above
Sequence of Neuronal acetylcholine receptor; alpha2/beta4 (P12392 whole entry): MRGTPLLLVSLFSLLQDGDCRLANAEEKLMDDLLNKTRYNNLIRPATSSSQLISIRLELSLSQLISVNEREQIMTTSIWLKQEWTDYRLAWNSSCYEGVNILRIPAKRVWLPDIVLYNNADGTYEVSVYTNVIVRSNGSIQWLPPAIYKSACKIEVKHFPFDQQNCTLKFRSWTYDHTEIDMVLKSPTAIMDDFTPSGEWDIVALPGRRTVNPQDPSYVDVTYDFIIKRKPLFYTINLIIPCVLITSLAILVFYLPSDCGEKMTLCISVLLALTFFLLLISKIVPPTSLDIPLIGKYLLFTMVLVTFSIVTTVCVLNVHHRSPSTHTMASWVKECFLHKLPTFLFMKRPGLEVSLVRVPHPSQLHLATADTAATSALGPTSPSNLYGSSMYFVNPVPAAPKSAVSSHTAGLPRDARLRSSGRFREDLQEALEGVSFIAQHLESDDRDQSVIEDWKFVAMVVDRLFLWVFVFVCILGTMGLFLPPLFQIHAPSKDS
Data set [12] concerns the target T5, Acetylcholine receptor; alpha1/beta1/delta/gamma (Homo sapiens) (UniProt P02708+P07510+P11230+Q07001). Description: Antagonist activity at human alpha1beta1gammadelta nAChR expressed in TE671/RD cells at 10 uM by 86Rb+ flux assay. It is filed as functional, cell-based. A digest of the protocol: (§3)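 Human clonal TE671/RD cells endogenously express muscle-type α1*-nAChRs (α1, β1, γ, δ). Cells were kept at low passage (1−26 from frozen stocks). Function was read as 86Rb+ efflux, with agonist and antagonist modes tested up to 10 μM.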

For data set [13], the target named is T2, Neuronal acetylcholine receptor; alpha4/beta2. Description: Antagonist activity at human high sensitive and low sensitive alpha4beta2 nAChR expressed in SH-EP1 cells assessed as inhibition of carbamylcholine induced 86Rb+ ion efflux preincubated for 10 mins prior to carbamylcholine-induction measured after 5 mins by flip-plate technique relative to control. It is filed as functional, cell-based. The essentials:
as §2

Data set [14] addresses T5, Acetylcholine receptor; alpha1/beta1/delta/gamma (Homo sapiens). Description: Agonist activity at human alpha1beta1gammadelta nAChR expressed in TE671/RD cells at 10 uM by 86Rb+ flux assay. It is filed as functional, cell-based. A digest of the protocol: as §3
The target of data set [15] is T2, Neuronal acetylcholine receptor; alpha4/beta2. The experiment in a line: Antagonist activity at human alpha4beta2 nAChR expressed in SH-EP1 cells assessed as inhibition of carbamylcholine induced 86Rb+ ion efflux preincubated for 10 mins prior to carbamylcholine-induction measured after 5 mins by flip-plate technique. It is filed as functional, cell-based. The essentials:
as §2

The target in data set [16] is Neuronal acetylcholine receptor; alpha4/beta4 (Rattus norvegicus, UniProt P09483+P12392). Description: Displacement of [3H] epibatidine from rat alpha4beta4 nAChR by beta scintillation counting. It is filed as protein-complex assay.
Sequence of Neuronal acetylcholine receptor; alpha4/beta4 (P09483 whole entry): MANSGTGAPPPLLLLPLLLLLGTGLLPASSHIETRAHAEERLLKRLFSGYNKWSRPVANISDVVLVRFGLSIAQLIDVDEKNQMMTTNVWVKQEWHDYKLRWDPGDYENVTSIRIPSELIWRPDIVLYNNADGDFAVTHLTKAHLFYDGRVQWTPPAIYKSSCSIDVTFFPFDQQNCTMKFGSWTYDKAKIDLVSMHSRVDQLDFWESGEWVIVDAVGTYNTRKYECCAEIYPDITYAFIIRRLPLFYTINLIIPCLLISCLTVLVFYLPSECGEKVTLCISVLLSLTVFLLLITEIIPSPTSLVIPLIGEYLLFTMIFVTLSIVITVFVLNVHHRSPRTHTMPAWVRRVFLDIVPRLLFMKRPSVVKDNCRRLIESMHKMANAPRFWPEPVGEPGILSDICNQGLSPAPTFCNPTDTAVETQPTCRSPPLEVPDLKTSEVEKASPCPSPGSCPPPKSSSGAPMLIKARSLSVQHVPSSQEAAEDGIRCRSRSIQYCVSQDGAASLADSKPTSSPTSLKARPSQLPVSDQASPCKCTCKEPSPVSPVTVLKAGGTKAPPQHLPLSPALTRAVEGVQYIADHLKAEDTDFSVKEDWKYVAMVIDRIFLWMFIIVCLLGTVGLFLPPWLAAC
Sequence of Neuronal acetylcholine receptor; alpha4/beta4 (P12392 whole entry): as the sequence (P12392 whole entry) above
A further data set is filed under the species Rattus norvegicus. Description: Selectivity ratio of Ki for rat alpha3beta4 to Ki for rat alpha4beta2. A digest of the protocol:
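Ki values from [3H]epibatidine competition binding at heterologously expressed rat nAChR subtypes, using the PDSP protocol; selectivity taken as the α3β4/α4β2 Ki ratio.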

For data set [17], the target named is Neuronal acetylcholine receptor subunit alpha-7 (Homo sapiens) (UniProt P36544). Description: Displacement of [3H]epibatidine from human alpha7 nAChR expressed in SH-EP1 cells at 10 uM by beta scintillation counting. It is filed as cell-based. A digest of the protocol:
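Membranes from SH-EP1 cells heterologously expressing human α7 nAChRs; test ligand at 10 μM competing with 10 nM [3H]epibatidine; protocol similar to the PDSP one.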

Data set [18] addresses T4, Neuronal acetylcholine receptor; alpha4/beta2. Description: Displacement of [3H] epibatidine from rat alpha4beta2* nAChR in rat forebrain by liquid scintillation counting.
Data set [19] in a line: Drug uptake in BALB/cJ mouse brain at 3 mg/kg after 15 mins. The class given is ADME, organism-based. Also on record: dose 3 mg/kg. To be noted: read-out: Drug uptake.
In data set [20] the target is T4, Neuronal acetylcholine receptor; alpha4/beta2. Description: Displacement of [3H] epibatidine from rat alpha4beta2 nAChR expressed in HEK293 cells by liquid scintillation counting. It is filed as cell-based.
Data set [21] is described as follows: Drug uptake in BALB/cJ mouse brain at 1 mg/kg after 15 mins. The conditions noted are these: read-out: Drug uptake. Also on record: dose 1 mg/kg. The class given is ADME, organism-based.
The target in data set [22] is T1, Neuronal acetylcholine receptor; alpha3/beta4. Description: Displacement of [3H] epibatidine from rat alpha3beta4 nAChR expressed in HEK293 cells by liquid scintillation counting. It is filed as cell-based.

The source made the active and inactive calls.

T3 sequence (P17787 whole entry, looked up): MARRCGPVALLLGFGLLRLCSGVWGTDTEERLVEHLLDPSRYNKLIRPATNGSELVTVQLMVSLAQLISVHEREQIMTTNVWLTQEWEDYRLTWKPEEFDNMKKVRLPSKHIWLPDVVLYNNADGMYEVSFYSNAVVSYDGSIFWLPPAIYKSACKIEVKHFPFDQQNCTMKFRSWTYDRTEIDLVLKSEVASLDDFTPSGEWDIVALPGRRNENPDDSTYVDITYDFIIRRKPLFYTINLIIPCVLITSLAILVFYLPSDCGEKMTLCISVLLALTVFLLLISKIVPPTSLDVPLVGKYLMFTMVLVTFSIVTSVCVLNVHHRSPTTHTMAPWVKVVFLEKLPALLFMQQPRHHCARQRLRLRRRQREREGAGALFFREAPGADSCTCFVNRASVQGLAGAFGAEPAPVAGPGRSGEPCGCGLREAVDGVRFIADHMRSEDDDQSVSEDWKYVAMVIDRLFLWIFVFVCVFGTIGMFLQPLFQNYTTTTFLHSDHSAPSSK
T3 sequence (P30532 whole entry, looked up): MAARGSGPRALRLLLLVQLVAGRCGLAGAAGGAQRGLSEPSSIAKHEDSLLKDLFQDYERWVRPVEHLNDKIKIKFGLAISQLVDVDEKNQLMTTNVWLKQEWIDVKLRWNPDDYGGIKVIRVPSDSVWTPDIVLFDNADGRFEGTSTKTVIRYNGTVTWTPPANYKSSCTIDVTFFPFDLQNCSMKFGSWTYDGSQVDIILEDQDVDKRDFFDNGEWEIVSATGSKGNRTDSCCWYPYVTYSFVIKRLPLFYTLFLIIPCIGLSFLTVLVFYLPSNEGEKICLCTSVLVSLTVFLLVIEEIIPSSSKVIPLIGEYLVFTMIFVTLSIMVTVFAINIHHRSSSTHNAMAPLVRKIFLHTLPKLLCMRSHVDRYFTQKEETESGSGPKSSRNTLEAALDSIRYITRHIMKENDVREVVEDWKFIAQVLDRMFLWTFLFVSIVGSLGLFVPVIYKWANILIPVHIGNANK
T3 sequence (P30926 whole entry, looked up): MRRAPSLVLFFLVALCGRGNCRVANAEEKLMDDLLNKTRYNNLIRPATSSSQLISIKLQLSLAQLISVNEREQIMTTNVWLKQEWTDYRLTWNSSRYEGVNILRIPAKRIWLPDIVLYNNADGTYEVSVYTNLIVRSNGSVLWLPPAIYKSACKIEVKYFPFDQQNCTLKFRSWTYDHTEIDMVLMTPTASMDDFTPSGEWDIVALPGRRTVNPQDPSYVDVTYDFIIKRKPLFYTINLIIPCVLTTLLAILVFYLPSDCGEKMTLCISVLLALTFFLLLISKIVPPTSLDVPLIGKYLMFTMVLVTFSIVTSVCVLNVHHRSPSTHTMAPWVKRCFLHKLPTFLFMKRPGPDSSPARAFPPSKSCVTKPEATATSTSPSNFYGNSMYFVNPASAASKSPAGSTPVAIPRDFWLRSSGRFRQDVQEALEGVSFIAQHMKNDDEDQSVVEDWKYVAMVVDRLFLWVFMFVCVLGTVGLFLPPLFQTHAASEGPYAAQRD
T3 sequence (P32297 whole entry, looked up): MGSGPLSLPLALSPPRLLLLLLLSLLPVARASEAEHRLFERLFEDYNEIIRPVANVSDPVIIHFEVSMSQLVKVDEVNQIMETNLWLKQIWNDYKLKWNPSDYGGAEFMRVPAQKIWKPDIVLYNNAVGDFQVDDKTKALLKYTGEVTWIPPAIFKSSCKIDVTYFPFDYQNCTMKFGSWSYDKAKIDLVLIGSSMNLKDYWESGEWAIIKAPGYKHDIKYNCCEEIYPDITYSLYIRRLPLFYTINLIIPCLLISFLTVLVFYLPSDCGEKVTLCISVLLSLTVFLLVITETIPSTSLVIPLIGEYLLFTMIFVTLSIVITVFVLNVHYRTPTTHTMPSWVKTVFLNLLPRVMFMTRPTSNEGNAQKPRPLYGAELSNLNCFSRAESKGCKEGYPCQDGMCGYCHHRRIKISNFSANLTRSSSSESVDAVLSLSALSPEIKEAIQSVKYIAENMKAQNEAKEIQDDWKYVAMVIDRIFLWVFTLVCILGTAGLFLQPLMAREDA
T2 sequence (P17787 whole entry): as the sequence (P17787 whole entry, looked up) above
T2 sequence (P43681 whole entry): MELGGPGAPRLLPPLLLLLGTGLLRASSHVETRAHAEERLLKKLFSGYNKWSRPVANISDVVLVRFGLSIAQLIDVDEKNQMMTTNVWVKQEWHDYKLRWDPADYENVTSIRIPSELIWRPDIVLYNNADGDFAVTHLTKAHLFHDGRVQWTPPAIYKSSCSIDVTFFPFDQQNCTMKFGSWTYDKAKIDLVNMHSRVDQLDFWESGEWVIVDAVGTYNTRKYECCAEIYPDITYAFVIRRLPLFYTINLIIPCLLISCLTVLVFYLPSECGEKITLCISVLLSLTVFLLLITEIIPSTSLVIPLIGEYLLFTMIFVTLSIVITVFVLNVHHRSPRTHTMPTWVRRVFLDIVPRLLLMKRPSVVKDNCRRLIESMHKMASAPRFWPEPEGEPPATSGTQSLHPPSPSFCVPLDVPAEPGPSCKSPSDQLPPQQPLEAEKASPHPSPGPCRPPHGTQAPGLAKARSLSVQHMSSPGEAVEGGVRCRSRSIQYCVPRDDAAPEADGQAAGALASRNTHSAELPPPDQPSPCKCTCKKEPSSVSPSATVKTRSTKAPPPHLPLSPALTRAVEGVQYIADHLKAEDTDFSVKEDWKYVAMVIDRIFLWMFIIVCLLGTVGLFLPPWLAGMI
T4 sequence (P09483 whole entry): as the sequence (P09483 whole entry) above
T4 sequence (P12390 whole entry): as the sequence (P12390 whole entry) above

`COCC[C@@H]1C[C@H]1c1cncc(OC[C@@H]2CCN2)c1`: the inhibition constant (Ki) (usually the equilibrium dissociation constant of an inhibitor or competing ligand from its target) in [1] is more than 10000 nM; in [4], 6.2 nM; in data set [6], 0.5 nM; in [8], 20 nM; in data set [9] it was 0.6 nM; in data set [11], 405 nM. In data set [16], the affinity corresponds to a Ki of 96.5 nM. Moreover, the figures for the Efficacy in [2], in [5] and in [13] were 8%, 62% and 75%, respectively. The result in [3], in data set [10], in [12] and in [14] was inactive. In addition, the EC50 (as a rule, the midpoint of the concentration-response curve) in data set [7] was 43.1 nM. For the same compound, in data set [15], the IC50 (as a rule, the point on the concentration scale where inhibition reaches its midpoint) turned out to be 50.4 nM. In the data set filed under Rattus norvegicus, the Ratio Ki was more than 16700.

`O=C(NC1CC1)OCC[C@H]1C[C@@H]1c1cncc(OC[C@@H]2CCN2)c1`: the Ki in [1] is more than 10000 nM; in [4] it was 2.4 nM; in data set [6] it was 0.9 nM; in [8] it was 16 nM; in data set [9], 0.7 nM; in data set [11], 720 nM. For the same compound, the affinity in data set [16] corresponds to a Ki of 234 nM. For the same compound, the Efficacy in data set [2] was determined as 27%; in [5], 80%; in data set [13], 82%. The result in data set [3], in data set [10], in data set [12] and in data set [14] was inactive. The EC50 in data set [7] worked out at 23.3 nM. The IC50 in [15] was found to be 19.6 nM. Besides, the Ratio Ki in the data set listed under Rattus norvegicus is more than 100000.

Turning to `CN(C)C(=O)OCC[C@H]1C[C@@H]1c1cncc(OC[C@@H]2CCN2)c1`, the inhibition constant (Ki) in data set [1] is more than 10000 nM; in data set [4] it was 2.1 nM; in [6], 0.3 nM; in [8], 15 nM; in [9], 0.4 nM; in data set [11], 261 nM. In data set [16], this compound yielded a Ki of 281 nM. Further, the results for the Efficacy in [2], in [5] and in data set [13] were 15%, 71% and 85%, respectively. For the same compound, the result in data set [3], in data set [10], in data set [12] and in data set [14] was inactive. Besides, in [7], the EC50 was found to be 18.2 nM. Moreover, the IC50 in [15] worked out at 19.1 nM. Besides, in the data set filed under Rattus norvegicus, the Ratio Ki was more than 100000.

In the case of `CN1CCC[C@H]1c1cccnc1`, the outcome in data set [3], in [10], in data set [12] and in data set [14] was inactive.

As for `OCC[C@@H]1C[C@H]1c1cncc(OC[C@@H]2CCN2)c1`, the Ki in data set [1] came out at 1040 nM; in data set [4] it was 3.7 nM; in [6], 0.5 nM; in data set [8], 17 nM; in [9], 0.7 nM; in data set [11] it was 65 nM. The compound further gave a Ki in [16] of 29 nM. The results for the Efficacy in data set [2], in data set [5] and in data set [13] were 10%, 65% and 69%, respectively. Further, the result in data set [3], in data set [10], in data set [12] and in data set [14] was inactive. Further, the EC50 in data set [7] worked out at 34.6 nM. In addition, in data set [15], the IC50 was 50.9 nM. Also, the Ratio Ki in the data set filed under Rattus norvegicus worked out at 1500.

With `O=C(OCC[C@H]1C[C@@H]1c1cncc(OC[C@@H]2CCN2)c1)N1CCCC1`, the Ki in [1] was more than 10000 nM; in data set [4], 4 nM; in data set [6], 1.5 nM; in [8], 21.5 nM; in data set [9] it was 0.8 nM; in [11], 2330 nM. The same compound displayed a Ki in [16] of 162 nM. The results for the Efficacy in data set [2], in data set [5] and in [13] were 23%, 69% and 84%, respectively. Further, the outcome in data set [3], in [10], in [12] and in [14] was inactive. Besides, the %max in data set [17] worked out at 30%. In addition, the half-maximal effective concentration (EC50) in data set [7] turned out to be 44.4 nM. Also, in data set [15], the IC50 was found to be 48.5 nM. Further, in the data set listed under Rattus norvegicus, the Ratio Ki is more than 100000.

Turning to `OCCCCC#Cc1cncc(OC[C@@H]2CCN2)c1`, the figures for the Efficacy in data set [2], in [5] and in data set [13] were 55%, 100% and 63%, respectively. Moreover, the Ki in [18] was found to be 0.9 nM; in data set [20], 0.4 nM; in data set [22], 1000 nM. In addition, the concentration at 0.25 h in [19] came to 10 ng/g; in [21], 3 ng/g. The outcome in data set [3], in data set [10], in data set [12] and in data set [14] was inactive. Besides, the EC50 in data set [7] was 5.8 nM. Also, the IC50 in data set [15] stood at 4.8 nM. Besides, the Ratio Ki in the data set filed under Rattus norvegicus amounted to 24000.

As to `O=C(Nc1ccccc1)OCC[C@H]1C[C@@H]1c1cncc(OC[C@@H]2CCN2)c1`, the inhibition constant (Ki) in [1] was 8850 nM; in [4] it was 5.9 nM; in data set [6], 1.2 nM; in [8], 24.4 nM; in [9], 0.6 nM; in data set [11], 241 nM. In data set [16], this compound had a Ki of 551 nM. In addition, the Efficacy in data set [2] came out at 24%; in [5] it was 78%; in [13], 87%. Besides, the result in [3], in [10], in data set [12] and in data set [14] was inactive. The EC50 in [7] worked out at 48.9 nM. For the same compound, in data set [15], the IC50 amounted to 50.2 nM. Further, the Ratio Ki in the data set filed under Rattus norvegicus came to 14800.
